Assay results published in ChEMBL document CHEMBL1145867, “Muraymycins, novel peptidoglycan biosynthesis inhibitors: synthesis and SAR of their analogues” (2003).
Values after ≈ are worked out from the molar mass of the structure shown. Active and inactive are the calls of the source. The rule behind the calls is not given here.

How the values were obtained:
[1] = system: Candida albicans; assay: In vitro antimicrobial activity against Candida albicans […] at 32 ug/ml soluble peptidoglycan; format: functional
[2] = system: Enterococcus faecalis; assay: In vitro antimicrobial activity against Enterococcus faecalis GC 2242 at 32 ug/ml soluble peptidoglycan; format: functional
[3] = system: Enterococcus faecalis; assay: In vitro antimicrobial activity against Enterococcus faecalis GC 4555 at 32 ug/ml soluble peptidoglycan; format: functional
[4] = system: Enterococcus faecalis; assay: In vitro antimicrobial activity against Enterococcus faecalis GC 842 at 32 ug/ml soluble peptidoglycan; format: functional
[5] = The inhibitory activity of compound against MraY or MurG at 100 ug/mL; Inhibit
[6] = The inhibitory activity of compound against MraY or MurG at 12.5 ug/mL; No inhibition
[7] = The inhibitory activity of compound against MraY or MurG at 25 ug/mL; No inhibition
[8] = The inhibitory activity of compound against MraY or MurG at 50 ug/mL; No inhibition
[9] = The inhibitory activity of compound against MraY or MurG at 6.25 ug/mL; No inhibition
[10] = system: Staphylococcus aureus; assay: In vitro antimicrobial activity against Staphylococcus aureus GC 1131 at 32 ug/ml soluble peptidoglycan; format: functional
[11] = system: Staphylococcus sp.; assay: In vitro antimicrobial activity against CNS GC 4538 at 32 ug/ml soluble peptidoglycan; format: functional
[12] = system: Staphylococcus sp.; assay: In vitro antimicrobial activity against CNS GC 4547 at 32 ug/ml soluble peptidoglycan; format: functional
[13] = system: Staphylococcus aureus; assay: In vitro antimicrobial activity against Staphylococcus aureus GC 4536 at 32 ug/ml soluble peptidoglycan; format: functional
[14] = system: Staphylococcus sp.; assay: In vitro antimicrobial activity against Coagulase-negative staphylococcus GC 4538 at 32 ug/ml soluble peptidoglycan; format: functional
[15] = system: Staphylococcus aureus; assay: In vitro antimicrobial activity against Staphylococcus aureus GC 2216 at 32 ug/ml soluble peptidoglycan; format: functional
[16] = system: Bacteria; assay: In vitro antimicrobial activity against gram-negative organisms (10)
[17] = system: Bacteria; assay: In vitro antimicrobial activity against gram-negative organisms (10); format: functional
Method in brief: (§1)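 Broth microdilution per NCCLS guidance. Serial dilutions of each agent in microtiter plates are inoculated with each organism to 10⁵ CFU/mL and incubated 18–22 h at 35 C in ambient air. MIC is the lowest concentration giving complete growth inhibition, judged by the unaided eye.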

[18] = The inhibitory activity of compound against MraY or MurG at 12.5 ug/mL; No Inhibition
[19] = The inhibitory activity of compound against MraY or MurG at 25 ug/mL; Inhibit
[20] = The inhibitory activity of compound against MraY or MurG at 50 ug/mL; Inhibit
[21] = The inhibitory activity of compound against MraY or MurG at 6.25 ug/mL; No Inhibition
[22] = system: Staphylococcus sp.; assay: In vitro antimicrobial activity against Staphylococci; format: functional, staphyl ococcus species; method in brief: as §1
[23] = system: Enterococcus sp.; assay: In vitro antimicrobial activity against Enterococci; format: functional; method in brief: as §1
[24] = The inhibitory activity of compound against MraY or MurG at 100 ug/mL;Inhibit
[25] = system: Enterococcus faecalis; assay: In vitro antimicrobial activity against Enterococcus faecalis GC 2242; format: functional; method in brief: as §1
[26] = system: Enterococcus faecalis; assay: In vitro antimicrobial activity against Enterococcus faecalis GC 4555; format: functional; method in brief: as §1
[27] = system: Enterococcus faecalis; assay: In vitro antimicrobial activity against Enterococcus faecalis GC 842; format: functional; method in brief: as §1
[28] = system: Staphylococcus sp.; assay: In vitro antimicrobial activity against CNS GC 4538; format: functional; method in brief: as §1
[29] = system: Staphylococcus aureus; assay: In vitro antimicrobial activity against Staphylococcus aureus GC 1131; format: functional; method in brief: as §1
[30] = system: Staphylococcus aureus; assay: In vitro antimicrobial activity against Staphylococcus aureus GC 2216; format: functional; method in brief: as §1
[31] = system: Staphylococcus aureus; assay: In vitro antimicrobial activity against Staphylococcus aureus GC 4536; format: functional; method in brief: as §1
[32] = system: Staphylococcus sp.; assay: In vitro antimicrobial activity against CNS GC 4547; format: functional; method in brief: as §1
[33] = system: Staphylococcus sp.; assay: In vitro antimicrobial activity against Coagulase-negative staphylococcus GC 4538; format: functional; method in brief: as §1
[34] = system: Candida albicans; assay: In vitro antimicrobial activity against Candida albicans GC 3066; format: functional; method in brief: as §1
[35] = system: Escherichia coli; assay: In vitro antimicrobial activity against Escherichia coli GC 2214; format: functional; method in brief: as §1
[36] = system: Escherichia coli; assay: In vitro antimicrobial activity against Escherichia coli GC 4559; format: functional; method in brief: as §1
[37] = system: Escherichia coli; assay: In vitro antimicrobial activity against Escherichia coli GC 4560; format: functional; method in brief: as §1
[38] = system: Enterobacter cloacae; assay: In vitro antimicrobial activity against Enterobacter cloacae GC 3783; format: functional; method in brief: as §1
[39] = system: Klebsiella pneumoniae; assay: In vitro antimicrobial activity against Klebsiella pneumoniae GC 4534; format: functional; method in brief: as §1
[40] = system: Morganella morganii; assay: In vitro antimicrobial activity against Morganella morganii GC 4531; format: functional; method in brief: as §1
[41] = The inhibitory activity of compound against MraY or MurG at 25 ug/mL; No Inhibition
[42] = system: Pseudomonas aeruginosa; assay: In vitro antimicrobial activity against Pseudomonas aeruginosa GC 2214; format: functional; method in brief: as §1
[43] = system: Pseudomonas aeruginosa; assay: In vitro antimicrobial activity against Pseudomonas aeruginosa GC 4532; format: functional; method in brief: as §1
[44] = system: Staphylococcus aureus; assay: In vitro antimicrobial activity against Staphylococcu aureus GC 1131; format: functional
Method in brief: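 Broth dilution per NCCLS recommendations. Serial dilutions in microtiter plates inoculated to 10⁵ CFU/mL, then incubated 18–22 h at 35 C in ambient air. MIC taken as the lowest concentration giving complete growth inhibition by unaided eye.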

[45] = system: Staphylococcus aureus; assay: In vitro antimicrobial activity against Staphylococcu aureus GC 2216; format: functional; method in brief: as §1
[46] = system: Staphylococcus aureus; assay: In vitro antimicrobial activity against Staphylococcu aureus GC 4536; format: functional; method in brief: as §1
[47] = system: Escherichia coli; assay: In vitro antimicrobial activity against Escherichia coli GC 3226; format: functional; method in brief: as §1
[48] = system: Serratia marcescens; assay: In vitro antimicrobial activity against Serratia marcescens GC 4077; format: functional; method in brief: as §1
[49] = Staphylococcus sp., read-out: MIC

| Structure (SMILES) | MIC [1] [µg/mL] | MIC [2] [µg/mL] | MIC [3] [µg/mL] | MIC [4] [µg/mL] | MIC [10] [µg/mL] | MIC [11] [µg/mL] | MIC [12] [µg/mL] | MIC [13] [µg/mL] | MIC [14] [µg/mL] | MIC [15] [µg/mL] | MIC [16] [µg/mL] | MIC [17] [µg/mL] | Inhibitory activity [18] | Inhibitory activity [20] | Inhibitory activity [21] | MIC [22] [µg/mL] | MIC [23] [µg/mL] | Inhibitory activity [24] | MIC [25] [µg/mL] | MIC [26] [µg/mL] | further results |
| --- | --- | --- | --- | --- | --- | --- | --- | --- | --- | --- | --- | --- | --- | --- | --- | --- | --- | --- | --- | --- | --- |
| COc1ccc(Cn2c(=O)ccn([C@@H]3OC([C@H](O)[C@H](NCCCNC(=O)[C@H](N)C(C)O)C(=O)OC(C)(C)C)[C@@H](O[Si](C)(C)C(C)(C)C)[C@H]3O[Si](C)(C)C(C)(C)C)c2=O)cc1 (stereo partly drawn) | > 128 | 8 (≈ 9.09 µM) | 4 (≈ 4.54 µM) | 4 (≈ 4.54 µM) | 8 (≈ 9.09 µM) | 4 (≈ 4.54 µM) | 8 (≈ 9.09 µM) | 4 (≈ 4.54 µM) | 4 (≈ 4.54 µM) | 4 (≈ 4.54 µM) | > 128 | – | – | – | – | – | – | – | – | – | Inhibitory activity [5]: Inhibit; Inhibitory activity [6]: inactive; Inhibitory activity [7]: inactive; Inhibitory activity [8]: inactive; Inhibitory activity [9]: inactive |
| COc1ccc(Cn2c(=O)ccn([C@@H]3OC([C@H](O)[C@H](NCCCNC(=O)[C@H](N)CC(C)C)C(=O)OC(C)(C)C)[C@@H](O[Si](C)(C)C(C)(C)C)[C@H]3O[Si](C)(C)C(C)(C)C)c2=O)cc1 (stereo partly drawn) | – | – | – | – | – | – | – | – | – | – | – | > 128 | inactive | Inhibit | inactive | 4 (≈ 4.48 µM) | 4 (≈ 4.48 µM) | Inhibit | – | – | Inhibitory activity [19]: Inhibit |
| COc1ccc(Cn2c(=O)ccn([C@@H]3OC([C@H](O)[C@H](NCCCNC(=O)[C@H](NC(=O)OCc4ccccc4)C(C)O)C(=O)OC(C)(C)C)[C@@H](O[Si](C)(C)C(C)(C)C)[C@H]3O[Si](C)(C)C(C)(C)C)c2=O)cc1 (stereo partly drawn) | 128 (≈ 126 µM) | > 128 | > 128 | 128 (≈ 126 µM) | > 128 | > 128 | > 128 | > 128 | > 128 | > 128 | > 128 | – | – | – | – | – | – | – | – | – | – |
| COC1C(O)[C@@H](OC(C(NCCCNC(=O)[C@H](NC(=O)[C@@H](NC(=O)N[C@H](C(=O)O)C(C)C)C2CCN=C(N)N2)C(OC(=O)CCCCCCCCCCCN(O)C(=N)N)C(C)C)C(=O)O)[C@H]2O[C@@H](n3ccc(=O)[nH]c3=O)[C@H](O)[C@@H]2O)O[C@H]1CN (stereo partly drawn) | – | – | – | – | – | – | – | – | – | – | – | 8 (≈ 6.66 µM) | – | – | – | – | – | – | 32 (≈ 26.6 µM) | 16 (≈ 13.3 µM) | MIC [27]: 4 µg/mL (≈ 3.33 µM); MIC [28, 49]: 1 µg/mL (≈ 0.832 µM); MIC [29]: 4 µg/mL (≈ 3.33 µM); MIC [30]: 8 µg/mL (≈ 6.66 µM); MIC [31]: 4 µg/mL (≈ 3.33 µM); MIC [32]: 8 µg/mL (≈ 6.66 µM); MIC [33]: 2 µg/mL (≈ 1.66 µM) |
| COc1ccc(Cn2c(=O)ccn([C@@H]3OC([C@H](O)[C@H](NCCCNC(=O)[C@H](N)C(O)C(C)C)C(=O)OC(C)(C)C)[C@@H](O[Si](C)(C)C(C)(C)C)[C@H]3O[Si](C)(C)C(C)(C)C)c2=O)cc1 (stereo partly drawn) | – | – | – | – | – | – | – | – | – | – | – | > 128 | inactive | Inhibit | inactive | 4 (≈ 4.4 µM) | 128 (≈ 141 µM) | Inhibit | 4 (≈ 4.4 µM) | 4 (≈ 4.4 µM) | MIC [34]: > 128 µg/mL; MIC [27]: 8 µg/mL (≈ 8.81 µM); MIC [35]: > 128 µg/mL; MIC [36]: > 128 µg/mL; MIC [37]: > 128 µg/mL; MIC [38]: > 128 µg/mL; MIC [39]: > 128 µg/mL; MIC [40]: > 128 µg/mL; Inhibitory activity [41]: inactive; MIC [42]: > 128 µg/mL; MIC [43]: > 128 µg/mL; MIC [28]: 4 µg/mL (≈ 4.4 µM); MIC [28, 49]: 4 µg/mL (≈ 4.4 µM); MIC [44]: 4 µg/mL (≈ 4.4 µM); MIC [45]: 4 µg/mL (≈ 4.4 µM); MIC [46]: 16 µg/mL (≈ 17.6 µM); MIC [32]: 16 µg/mL (≈ 17.6 µM); MIC [47]: > 128 µg/mL; MIC [48]: > 128 µg/mL |
